Laboratory results from ChEMBL document CHEMBL4422663, “Suppression of Tumor Growth and Metastases by Targeted Intervention in Urokinase Activity with Cyclic Peptides” (J Med Chem, 2019).
The source made the active and inactive calls. The rule behind the calls is not given here. Positions of bridges follow the written chain, without caps; N, C: chain ends. Residues, ends and D or L forms follow the SMILES beside them.

Key:
[1] = target: T1, Tissue-type plasminogen activator (Homo sapiens, UniProt P00750); experiment: Inhibition of human tissue-type plasminogen activator preincubated for 15 mins followed by chromogenic substrate addition
T1 sequence (P00750 whole entry): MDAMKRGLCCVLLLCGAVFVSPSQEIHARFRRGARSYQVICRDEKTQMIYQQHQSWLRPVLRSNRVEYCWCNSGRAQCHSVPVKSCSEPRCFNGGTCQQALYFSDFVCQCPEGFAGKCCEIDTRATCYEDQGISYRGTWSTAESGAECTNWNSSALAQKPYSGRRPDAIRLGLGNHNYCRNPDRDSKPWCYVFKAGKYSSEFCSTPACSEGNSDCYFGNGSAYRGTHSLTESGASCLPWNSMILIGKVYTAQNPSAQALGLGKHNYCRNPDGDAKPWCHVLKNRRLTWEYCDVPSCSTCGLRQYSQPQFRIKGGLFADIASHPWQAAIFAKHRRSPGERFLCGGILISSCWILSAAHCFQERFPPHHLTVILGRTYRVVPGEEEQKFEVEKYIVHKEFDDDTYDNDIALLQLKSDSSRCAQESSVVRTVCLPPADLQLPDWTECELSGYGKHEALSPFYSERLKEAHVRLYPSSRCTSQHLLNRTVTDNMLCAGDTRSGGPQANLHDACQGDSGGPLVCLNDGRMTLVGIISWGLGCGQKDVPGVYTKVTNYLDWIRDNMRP

[2] = target: T2, Prothrombin (Homo sapiens, UniProt P00734); experiment: Inhibition of human thrombin preincubated for 15 mins followed by chromogenic substrate addition
[3] = target: Coagulation factor XI (Homo sapiens, UniProt P03951); experiment: Inhibition of human factor 11a preincubated for 15 mins followed by chromogenic substrate addition
Chain of Coagulation factor XI (P03951 19-387 limits assumed): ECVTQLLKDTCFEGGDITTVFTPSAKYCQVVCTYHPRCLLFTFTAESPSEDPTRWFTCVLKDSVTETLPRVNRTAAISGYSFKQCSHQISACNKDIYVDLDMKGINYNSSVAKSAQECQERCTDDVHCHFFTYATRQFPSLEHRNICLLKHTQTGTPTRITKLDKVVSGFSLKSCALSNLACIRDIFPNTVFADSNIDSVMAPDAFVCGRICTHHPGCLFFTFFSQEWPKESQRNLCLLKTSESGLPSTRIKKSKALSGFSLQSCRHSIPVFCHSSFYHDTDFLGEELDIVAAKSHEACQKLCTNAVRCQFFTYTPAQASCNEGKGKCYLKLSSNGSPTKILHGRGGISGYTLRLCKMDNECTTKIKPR
Chain of Coagulation factor XI (P03951 388-625 limits assumed): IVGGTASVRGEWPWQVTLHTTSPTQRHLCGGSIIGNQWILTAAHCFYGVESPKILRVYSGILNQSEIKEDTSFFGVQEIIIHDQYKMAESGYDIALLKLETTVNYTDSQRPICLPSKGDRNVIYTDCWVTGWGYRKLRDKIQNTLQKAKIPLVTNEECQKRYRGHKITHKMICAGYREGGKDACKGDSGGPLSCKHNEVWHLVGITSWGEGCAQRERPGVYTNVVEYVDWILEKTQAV

[4] = target: Vitamin K-dependent protein C (Homo sapiens, UniProt P04070); experiment: Inhibition of human activated protein C preincubated for 15 mins followed by chromogenic substrate addition
Chain of Vitamin K-dependent protein C (P04070 43-197 limits assumed): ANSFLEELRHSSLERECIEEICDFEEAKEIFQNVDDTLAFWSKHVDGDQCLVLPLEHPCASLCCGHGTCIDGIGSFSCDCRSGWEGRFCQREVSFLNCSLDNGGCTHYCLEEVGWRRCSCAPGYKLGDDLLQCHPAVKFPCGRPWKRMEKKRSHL
Chain of Vitamin K-dependent protein C (P04070 212-461 limits assumed): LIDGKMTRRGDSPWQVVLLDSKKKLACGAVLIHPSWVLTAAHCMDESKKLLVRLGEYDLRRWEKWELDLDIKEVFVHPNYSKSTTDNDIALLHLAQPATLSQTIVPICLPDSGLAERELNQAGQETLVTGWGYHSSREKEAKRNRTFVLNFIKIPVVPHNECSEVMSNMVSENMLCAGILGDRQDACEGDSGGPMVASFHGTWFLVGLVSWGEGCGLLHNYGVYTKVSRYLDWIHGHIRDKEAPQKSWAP

[5] = target: T3, Urokinase-type plasminogen activator (Homo sapiens, UniProt P00749); experiment: Inhibition of human uPA preincubated for 15 mins followed by chromogenic substrate addition
[6] = target: Prothrombin (Mus musculus, UniProt P19221); experiment: Inhibition of mouse thrombin preincubated for 15 mins followed by chromogenic substrate addition
[7] = target: T4, Urokinase-type plasminogen activator (Mus musculus, UniProt P06869); experiment: Inhibition of mouse uPA preincubated for 15 mins followed by chromogenic substrate addition
T4 sequence (P06869 21-178 limits assumed): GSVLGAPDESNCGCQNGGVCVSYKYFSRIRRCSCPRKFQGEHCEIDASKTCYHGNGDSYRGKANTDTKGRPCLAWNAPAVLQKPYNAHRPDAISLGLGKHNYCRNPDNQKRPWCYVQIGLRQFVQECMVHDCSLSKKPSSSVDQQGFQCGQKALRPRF
T4 sequence (P06869 180-433 limits assumed): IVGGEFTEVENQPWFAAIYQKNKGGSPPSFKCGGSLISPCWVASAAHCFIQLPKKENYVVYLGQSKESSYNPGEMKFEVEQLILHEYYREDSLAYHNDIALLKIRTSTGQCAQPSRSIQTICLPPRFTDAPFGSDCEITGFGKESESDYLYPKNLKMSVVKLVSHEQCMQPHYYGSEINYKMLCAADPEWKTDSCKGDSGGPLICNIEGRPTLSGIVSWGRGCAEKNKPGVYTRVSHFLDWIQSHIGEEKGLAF

[8] = tested on: CT26; experiment: Cytotoxicity against mouse CT26 cells at 100 uM; type: cell-based; conditions: ct26, 100 µM
[9] = target: Plasma kallikrein (Homo sapiens, UniProt P03952); experiment: Inhibition of human plasma kallikrein preincubated for 15 mins followed by chromogenic substrate addition
Chain of Plasma kallikrein (Homo sapiens, UniProt P03952) (P03952 20-390 limits assumed): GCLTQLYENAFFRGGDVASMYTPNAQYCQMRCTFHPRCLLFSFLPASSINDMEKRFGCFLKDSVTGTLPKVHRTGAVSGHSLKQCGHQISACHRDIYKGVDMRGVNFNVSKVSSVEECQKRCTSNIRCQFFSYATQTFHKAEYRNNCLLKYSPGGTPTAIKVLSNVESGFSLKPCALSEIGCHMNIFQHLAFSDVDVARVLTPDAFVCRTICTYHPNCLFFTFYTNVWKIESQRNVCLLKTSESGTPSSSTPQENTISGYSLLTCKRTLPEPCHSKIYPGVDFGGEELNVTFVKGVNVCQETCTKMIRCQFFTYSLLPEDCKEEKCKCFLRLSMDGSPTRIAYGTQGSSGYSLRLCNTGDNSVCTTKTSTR
Chain of Plasma kallikrein (Homo sapiens, UniProt P03952) (P03952 391-638 limits assumed): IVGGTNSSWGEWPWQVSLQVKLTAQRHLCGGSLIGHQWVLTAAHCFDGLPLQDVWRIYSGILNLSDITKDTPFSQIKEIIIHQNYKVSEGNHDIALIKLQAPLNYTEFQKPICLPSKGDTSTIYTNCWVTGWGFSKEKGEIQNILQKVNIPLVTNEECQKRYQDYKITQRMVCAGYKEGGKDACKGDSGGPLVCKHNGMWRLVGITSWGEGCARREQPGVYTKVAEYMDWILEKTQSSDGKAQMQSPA

[10] = target: Urokinase-type plasminogen activator (Mus musculus) (UniProt P06869); experiment: Inhibition of the intrinsic peri-cellular uPA in mouse CT26 cells assessed as reduction in cell invasion at 33 to 100 uM by Transwell invasion assay relative to control
Chain of Urokinase-type plasminogen activator (Mus musculus) (P06869 21-178 limits assumed): as the sequence (P06869 21-178 limits assumed) above
Chain of Urokinase-type plasminogen activator (Mus musculus) (P06869 180-433 limits assumed): as the sequence (P06869 180-433 limits assumed) above

[11] = target: T4, Urokinase-type plasminogen activator; experiment: Binding affinity to mouse uPA expressed in HEK2936E cells by ITC assay
[12] = target: T4, Urokinase-type plasminogen activator; experiment: Inhibition of mouse uPA serine protease domain preincubated for 15 mins followed by chromogenic substrate addition
[13] = target: T4, Urokinase-type plasminogen activator; experiment: Binding affinity to mouse uPA by SPR assay
[14] = target: T5, Plasminogen (Homo sapiens, UniProt P00747); experiment: Inhibition of human plasmin preincubated for 15 mins followed by chromogenic substrate addition
T5 sequence (P00747 97-580 limits assumed): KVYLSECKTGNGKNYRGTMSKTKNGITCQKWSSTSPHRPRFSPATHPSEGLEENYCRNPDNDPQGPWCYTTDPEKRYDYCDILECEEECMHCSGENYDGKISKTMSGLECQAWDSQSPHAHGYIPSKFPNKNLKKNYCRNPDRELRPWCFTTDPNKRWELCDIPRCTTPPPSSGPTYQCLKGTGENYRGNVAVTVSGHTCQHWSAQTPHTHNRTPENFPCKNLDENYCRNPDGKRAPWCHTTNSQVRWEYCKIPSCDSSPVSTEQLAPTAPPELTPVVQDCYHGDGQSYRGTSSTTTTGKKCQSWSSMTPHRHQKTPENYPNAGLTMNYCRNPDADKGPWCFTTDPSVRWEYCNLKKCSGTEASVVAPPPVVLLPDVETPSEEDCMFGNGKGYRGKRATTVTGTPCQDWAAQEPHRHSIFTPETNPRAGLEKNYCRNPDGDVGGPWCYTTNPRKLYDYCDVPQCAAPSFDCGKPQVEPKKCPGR
T5 sequence (P00747 581-810 limits assumed): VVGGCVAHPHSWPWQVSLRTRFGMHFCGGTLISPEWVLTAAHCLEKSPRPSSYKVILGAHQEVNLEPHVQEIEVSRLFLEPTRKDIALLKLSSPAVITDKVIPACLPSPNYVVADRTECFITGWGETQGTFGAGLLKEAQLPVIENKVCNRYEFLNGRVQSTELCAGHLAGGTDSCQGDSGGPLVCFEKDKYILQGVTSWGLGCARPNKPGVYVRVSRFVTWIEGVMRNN

[15] = target: Plasma kallikrein (Mus musculus, UniProt P26262); experiment: Inhibition of mouse plasma kallikrein preincubated for 15 mins followed by chromogenic substrate addition
Chain of Plasma kallikrein (Mus musculus, UniProt P26262) (P26262 20-390 limits assumed): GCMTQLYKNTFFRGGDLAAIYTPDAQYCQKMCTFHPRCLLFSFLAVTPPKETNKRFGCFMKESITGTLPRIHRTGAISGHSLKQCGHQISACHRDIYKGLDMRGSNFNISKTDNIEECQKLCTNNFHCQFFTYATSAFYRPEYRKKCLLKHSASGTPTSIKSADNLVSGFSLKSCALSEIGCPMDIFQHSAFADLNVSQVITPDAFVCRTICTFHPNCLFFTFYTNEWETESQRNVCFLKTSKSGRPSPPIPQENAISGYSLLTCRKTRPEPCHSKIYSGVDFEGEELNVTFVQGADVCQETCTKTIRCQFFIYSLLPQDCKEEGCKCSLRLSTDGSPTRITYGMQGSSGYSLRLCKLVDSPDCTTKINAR
Chain of Plasma kallikrein (Mus musculus, UniProt P26262) (P26262 391-638 limits assumed): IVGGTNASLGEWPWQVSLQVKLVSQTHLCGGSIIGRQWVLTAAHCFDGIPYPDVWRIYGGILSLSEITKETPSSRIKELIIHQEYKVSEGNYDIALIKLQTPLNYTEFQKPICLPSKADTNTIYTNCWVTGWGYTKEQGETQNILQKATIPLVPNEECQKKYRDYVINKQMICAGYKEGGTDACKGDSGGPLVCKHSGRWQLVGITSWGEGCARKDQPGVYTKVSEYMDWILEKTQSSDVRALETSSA

[16] = Inhibition of mouse trypsin preincubated for 15 mins followed by chromogenic substrate addition
[17] = target: Tissue-type plasminogen activator (Mus musculus, UniProt P11214); experiment: Inhibition of mouse tissue-type plasminogen activator preincubated for 15 mins followed by chromogenic substrate addition
Chain of Tissue-type plasminogen activator (Mus musculus, UniProt P11214) (P11214 whole entry): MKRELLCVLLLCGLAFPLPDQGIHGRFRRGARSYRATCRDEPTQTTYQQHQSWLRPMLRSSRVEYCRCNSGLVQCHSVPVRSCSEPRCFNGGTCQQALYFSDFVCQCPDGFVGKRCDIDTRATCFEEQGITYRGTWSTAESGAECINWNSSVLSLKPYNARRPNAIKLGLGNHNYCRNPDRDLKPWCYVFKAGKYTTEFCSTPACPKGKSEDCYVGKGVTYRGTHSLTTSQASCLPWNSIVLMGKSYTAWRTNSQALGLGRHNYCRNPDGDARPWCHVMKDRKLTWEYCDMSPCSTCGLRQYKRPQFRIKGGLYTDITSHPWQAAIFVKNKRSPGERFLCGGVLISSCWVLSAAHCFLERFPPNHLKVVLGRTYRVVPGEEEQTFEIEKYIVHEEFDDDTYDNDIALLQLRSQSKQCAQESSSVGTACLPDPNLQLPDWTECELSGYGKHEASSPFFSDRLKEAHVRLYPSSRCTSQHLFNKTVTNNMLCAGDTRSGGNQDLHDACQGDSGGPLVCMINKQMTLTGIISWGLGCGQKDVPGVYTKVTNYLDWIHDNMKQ

[18] = target: Urokinase-type plasminogen activator (Mus musculus) (UniProt P06869); experiment: Binding affinity to mouse uPA assessed as dissociation rate constant after 600 secs by SPR assay
[19] = target: T6, Suppressor of tumorigenicity 14 protein (Homo sapiens, UniProt Q9Y5Y6); experiment: Inhibition of human matriptase preincubated for 15 mins followed by chromogenic substrate addition
T6 sequence (Q9Y5Y6 whole entry): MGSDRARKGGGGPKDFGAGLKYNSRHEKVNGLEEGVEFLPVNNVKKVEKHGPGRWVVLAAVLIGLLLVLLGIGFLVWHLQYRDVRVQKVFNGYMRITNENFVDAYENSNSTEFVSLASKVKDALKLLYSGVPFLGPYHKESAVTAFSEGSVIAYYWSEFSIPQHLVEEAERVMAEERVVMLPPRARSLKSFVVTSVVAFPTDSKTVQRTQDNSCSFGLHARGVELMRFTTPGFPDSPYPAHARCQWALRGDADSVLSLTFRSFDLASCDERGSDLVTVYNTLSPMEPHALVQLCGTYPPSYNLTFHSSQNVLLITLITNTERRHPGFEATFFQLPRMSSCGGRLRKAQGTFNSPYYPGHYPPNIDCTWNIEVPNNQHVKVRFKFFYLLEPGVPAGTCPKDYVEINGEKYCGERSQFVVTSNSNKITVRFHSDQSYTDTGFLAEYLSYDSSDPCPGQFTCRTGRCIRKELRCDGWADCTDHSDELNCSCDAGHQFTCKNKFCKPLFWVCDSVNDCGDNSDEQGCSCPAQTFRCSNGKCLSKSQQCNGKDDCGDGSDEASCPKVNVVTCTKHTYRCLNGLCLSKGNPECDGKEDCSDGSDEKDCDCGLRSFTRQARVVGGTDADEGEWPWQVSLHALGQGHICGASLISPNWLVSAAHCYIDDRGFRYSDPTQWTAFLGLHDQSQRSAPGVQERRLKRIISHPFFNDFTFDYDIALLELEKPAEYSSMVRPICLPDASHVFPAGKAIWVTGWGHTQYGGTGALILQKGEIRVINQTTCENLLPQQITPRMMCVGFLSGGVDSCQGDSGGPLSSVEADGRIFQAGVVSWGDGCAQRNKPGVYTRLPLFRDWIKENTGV

[20] = target: Urokinase-type plasminogen activator (Mus musculus) (UniProt P06869); experiment: Inhibition of the intrinsic peri-cellular uPA in mouse CT26 cells assessed as reduction in cell migration at 30 to 100 uM measured every hour by wound healing assay relative to control; type: cell-based
[21] = target: T4, Urokinase-type plasminogen activator; experiment: Inhibition of mouse uPA
[22] = target: Plasminogen (Mus musculus, UniProt P20918); experiment: Inhibition of mouse plasmin preincubated for 15 mins followed by chromogenic substrate addition
[23] = tested on: CT26; experiment: Antimetastatic activity against GFP-fused mouse CT26 cells allografted in Balb/c mouse assessed as reduction in relative fluorescence at 12.3 mg/kg, ip administered daily for 15 days by fluorescence-based assay; type: functional, organism-based
How it was run: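 Lung metastasis model: male Balb/c mice (~20 g, 6/group) given 10^6 GFP-CT-26 cells i.v. with peptide or saline, daily i.p. dosing Day 1–15, sacrificed Day 16. Resected lungs imaged for GFP with 488 nm excitation, emission 520; signal collected over 20×20 mm2 per lung; non-implanted normal group used for background subtraction.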

[24] = tested on: CT26; experiment: Antimetastatic activity against mouse CT26 cells allografted in Balb/c mouse at 12.3 mg/kg, ip administered daily for 15 days by hematoxylin and eosin staining -based assay; type: functional, organism-based
How it was run: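 Lung metastasis model: male Balb/c mice given 10^6 GFP-CT-26 cells i.v., daily i.p. dosing Day 1–15, sacrificed Day 16. Formalin-fixed, paraffin-embedded lung sections stained with H&E for histology alongside normal lungs.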

[25] = tested on: CT26; experiment: Antimetastatic activity against mouse CT26 cells allografted in Balb/c mouse assessed as reduction genomic DNA of metastatic cells at 12.3 mg/kg, ip administered daily for 15 days by qPCR analysis; type: functional, organism-based
How it was run: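 Male Balb/c mice (~20 g, 6/group) given 10^6 GFP-CT-26 cells i.v. in 200 µl mixed with peptide or saline, then daily i.p. peptide Day 1–15; sacrificed Day 16. Lung total DNA isolated after homogenization; 200 ng per SYBR Green qPCR, quantified against standard curve of CT-26 DNA spiked into normal lung DNA (0.135%-100%).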

[26] = Toxicity in Balb/c mouse allografted with mouse CT26 cells assessed as effect on body weight at 12.3 mg/kg, ip administered daily for 15 days; type: organism-based; conditions: in vivo, 360 h
How it was run: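 CT-26 tumour-bearing Balb/c mice dosed i.p. daily with peptide or saline; body weights recorded daily over the 15 days.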

[27] = tested on: CT26; experiment: Antimetastatic activity against GFP-fused mouse CT26 cells allografted in Balb/c mouse assessed as reduction in tumor nodule numbers at 12.3 mg/kg, ip administered daily for 15 days by fluorescence-based assay; type: functional, organism-based
How it was run: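 Lung metastasis model: male Balb/c mice (~20 g, 6/group) given 10^6 GFP-CT-26 cells i.v. with peptide or saline, daily i.p. dosing Day 1–15, sacrificed Day 16. Surface tumor nodules on pleural surfaces counted per lung after soaking in formaldehyde.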

[28] = target: Urokinase-type plasminogen activator (Mus musculus) (UniProt P06869); experiment: Inhibition of the intrinsic peri-cellular uPA in mouse CT26 cells assessed as reduction in cell invasion measured every hour by transwell assay; type: cell-based
[29] = tested on: CT26; experiment: Anti-tumor activity against […] mouse CT26 cells allografted in Balb/c mouse assessed as tumor growth inhibition at 12.3 mg/kg, ip administered daily for 15 days and measured on day 16 by […]; type: functional; conditions: read-out: TGI
How it was run: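 CT-26 cells implanted subcutaneously in right flank of Balb/c mice; once tumors reached about 150~200 mm3, daily intraperitoneal dosing with peptide or saline for 15 days. Mice sacrificed on Day 16; tumors resected and weighed; tumor growth reduction relative to saline group.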

[30] = tested on: CT26; experiment: Antimetastatic activity against GFP-fused mouse CT26 cells allografted in Balb/c mouse assessed as reduction in hyperplastic weights at 12.3 mg/kg, ip administered daily for 15 days by fluorescence-based assay; type: functional, organism-based
How it was run: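 Lung metastasis model: male Balb/c mice (~20 g, 6/group) given 10^6 GFP-CT-26 cells i.v. with peptide or saline, then daily i.p. dosing Day 1–15. Lungs resected and weighed immediately at sacrifice on Day 16; hyperplastic weight = lung weight minus weight of lungs from non-implanted normal mice.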

[31] = target: T5, Plasminogen; experiment: Inhibition of plasmin (unknown origin)
[32] = target: T2, Prothrombin; experiment: Inhibition of thrombin (unknown origin)
[33] = target: T1, Tissue-type plasminogen activator; experiment: Inhibition of tPA (unknown origin)
[34] = Antitumor activity against rat BN472 cells implanted in Norwegian BN rat model of orthotopical breast cancer assessed as inhibition of tumor growth at 1 mg/kg/day, sc; type: functional; conditions: read-out: TGI
[35] = target: Coagulation factor X (Homo sapiens, UniProt P00742); experiment: Inhibition of factor 10a (unknown origin)
[36] = target: T3, Urokinase-type plasminogen activator; experiment: Inhibition of uPA (unknown origin)

Row | Structure (SMILES) | Ki [1] [µM] | Ki [2] [µM] | Ki [3] [µM] | Ki [4] [µM] | Ki [5] [µM] | Ki [6] [µM] | Ki [7] [µM] | Activity [8] | Ki [9] [µM] | Kd [11] [µM] | Ki [12] [µM] | Kd [13] [µM] | Ki [14] [µM] | Ki [15] [µM] | Ki [16] [µM] | Ki [17] [µM] | Ki [19] [µM] | inhibition [20] [%] | Ki [21] [µM] | Ki [22] [µM] | other results
1 | CC[C@H](C)[C@@H]1NC(=O)[C@H](Cc2ccc(O)cc2)NC(=O)[C@H](CCCNC(=N)N)NC(=O)[C@H](CO)NC(=O)[C@H](Cc2ccc(O)cc2)NC(=O)[C@H](C)NC(=O)[C@@H]2CCCN2C(=O)[C@@H](NC(C)=O)CSSC[C@@H](C(N)=O)NC(=O)CNC1=O (Ac-CPAYSRYIGC-NH2; disulfide 1-10) | > 25 | > 25 | > 25 | > 25 | 0.903 | > 25 | 0.02 | Non-Toxic | > 25 | 0.0421 | 0.246 | 0.0147 | > 25 | > 25 | 1.6 | > 25 | > 25 | 30 | 0.02 | > 25 | inhibition [10]: 70 to 80%; K [18]: 0.0064 s⁻¹
2 | CC(=O)N[C@H]1CSSC[C@@H](C(N)=O)NC(=O)[C@H](CC(=O)O)NC(=O)[C@H](CC(C)C)NC(=O)[C@H](Cc2ccc(O)cc2)NC(=O)[C@H](CCCNC(=N)N)NC(=O)[C@H](CO)NC(=O)[C@H](Cc2ccc(O)cc2)NC(=O)[C@H](C)NC(=O)[C@@H]2CCCN2C1=O (Ac-CPAYSRYLDC-NH2; disulfide 1-10) | > 25 | > 25 | > 25 | > 25 | 15 | > 25 | 0.55 | Non-Toxic | > 25 | 0.354 | 1.77 | 0.398 | > 25 | > 25 | 8.3 | > 25 | > 25 | 30 | 0.55 | > 25 | Activity [23]: inactive; Activity [24]: Active; Activity [25]: inactive; Activity [26]: Non-Toxic; Activity [27]: inactive; inhibition [28]: Dose-dependent effect; inhibition in vivo at 12.3 mg/kg [29]: 36.4%; Activity [30]: inactive
3 | CCOC(=O)N1CCN(C(=O)[C@H](Cc2cccc(C(=N)N)c2)NS(=O)(=O)c2c(C(C)C)cc(C(C)C)cc2C(C)C)CC1 |  |  |  |  |  |  |  |  |  |  |  |  |  |  |  |  |  |  |  |  | Ki [31]: 1.46 µM; Ki [32]: 0.5 µM; Ki [33]: 2.51 µM; inhibition in vivo at 1 mg/kg/day [34]: 53%; Ki [35]: 0.98 µM; Ki [36]: 0.65 µM
